Assay results: ChEMBL document CHEMBL4680114, “Optimization of Potent and Selective Ataxia Telangiectasia-Mutated Inhibitors Suitable for a Proof-of-Concept Study in Huntington's Disease Models” (J Med Chem, 2019)
≈ marks a conversion by molar mass, not a printed value.

Legend:
[1] = Cmax/dose in C57BL/6J mouse plasma at 30 mg/kg, po by LC-MS/MS analysis; format: ADME, organism-based; conditions: in vivo
Method in brief: (§1)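 Male C57BL/6 mice, single oral dose as fine suspension in 10% or 20% hydroxypropyl-beta-cyclodextrin in water (10 mL/kg). Terminal cardiac-puncture plasma and saline-rinsed brain, n=3 per time point; brain homogenized in acetonitrile:water 3:1. LC-MS/MS with diclofenac IS; LLOQ 6 nM plasma, 21 nM brain. Composite non-compartmental analysis of mean concentrations; AUC normalized to actual dose.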

[2] = Cmax/dose in C57BL/6J mouse brain at 10 mg/kg, po by LC-MS/MS analysis; format: ADME, organism-based; conditions: in vivo; method in brief: as §1
[3] = Unbound brain-to-plasma concentration ratio in C57BL/6J mouse at 3 mg/kg, iv administered as single dose by LC-MS/MS analysis; format: ADME, organism-based; conditions: brain and plasma, read-out: K(p,uu,brain)
[4] = Volume of distribution at steady state in C57BL/6J mouse at 3 mg/kg, iv administered as single dose by LC-MS/MS analysis; format: ADME, organism-based; conditions: in vivo, read-out: Vdss
Method in brief: (§2)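 Male mice given a single iv dose of 3 mg/kg in 10:50:40 DMSO:PEG400:H2O (5 mL/kg). Plasma (cardiac puncture) and brain collected, n=3 per time point, and measured by LC-MS/MS. Non-compartmental parameters from mean concentrations, with C0 back-extrapolated; AUC by linear trapezoidal method, dose-normalised.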

[5] = AUC/dose in C57BL/6J mouse brain at 3 mg/kg, iv administered as single dose by LC-MS/MS analysis; format: ADME, organism-based; conditions: in vivo
Method in brief: (§3)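 Male C57BL/6 mice, single intravenous dose as solution in 10:50:40 DMSO:PEG400:H2O (5 mL/kg). Plasma by cardiac puncture and brain collected at set times, n=3 per time point. LC-MS/MS quantitation with diclofenac IS. Composite non-compartmental parameters from mean concentrations; C0 back-extrapolated from first two points; kel from at least last three concentrations; AUC dose-normalized.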

[6] = Oral bioavailability in C57BL/6J mouse plasma at 100 mg/kg by LC-MS/MS analysis; format: ADME, organism-based
Method in brief: (§4)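 Male mice given a single oral dose of 10, 30 or 100 mg/kg as a fine suspension in 10% or 20% hydroxypropyl-β-cyclodextrin (10 mL/kg). Plasma and brain collected (n=3/time point) and measured by LC-MS/MS. Non-compartmental analysis on mean concentrations; AUC dose-normalised. %F = normalised po AUCinf / normalised iv AUCinf.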

[7] = Unbound brain-to-plasma concentration ratio in C57BL/6J mouse at 10 mg/kg, po administered as single dose by LC-MS/MS analysis; format: ADME, organism-based; conditions: brain and plasma, read-out: K(p,uu,brain)
[8] = Unbound brain-to-plasma concentration ratio in C57BL/6J mouse at 30 mg/kg, po administered as single dose by LC-MS/MS analysis; format: ADME, organism-based; conditions: brain and plasma, read-out: K(p,uu,brain)
[9] = Cmax/dose in C57BL/6J mouse brain at 30 mg/kg, po by LC-MS/MS analysis; format: ADME, organism-based; conditions: in vivo; method in brief: as §1
[10] = Tmax in C57BL/6J mouse brain at 30 mg/kg, po by LC-MS/MS analysis; format: ADME, organism-based; method in brief: as §4
[11] = Tmax in C57BL/6J mouse plasma at 100 mg/kg, po by LC-MS/MS analysis; format: ADME, organism-based; method in brief: as §4
[12] = Tmax in C57BL/6J mouse brain at 100 mg/kg, po by LC-MS/MS analysis; format: ADME, organism-based; method in brief: as §4
[13] = AUC/dose in C57BL/6J mouse plasma at 10 mg/kg, po by LC-MS/MS analysis; format: ADME, organism-based; conditions: in vivo; method in brief: as §1
[14] = AUC/dose in C57BL/6J mouse brain at 30 mg/kg, po by LC-MS/MS analysis; format: ADME, organism-based; conditions: in vivo; method in brief: as §1
[15] = Oral bioavailability in C57BL/6J mouse plasma at 10 mg/kg by LC-MS/MS analysis; format: ADME, organism-based; method in brief: as §4
[16] = AUC/dose in C57BL/6J mouse brain at 10 mg/kg, po by LC-MS/MS analysis; format: ADME, organism-based; conditions: in vivo; method in brief: as §1
[17] = Cmax/dose in C57BL/6J mouse brain at 100 mg/kg, po by LC-MS/MS analysis; format: ADME, organism-based; conditions: in vivo; method in brief: as §1
[18] = Kinetic solubility in pH 7.4 PBS buffer by LC-UV assay; format: physicochemical; conditions: read-out: Kinetic_solubility
Method in brief: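 Compound from a 10 mM DMSO stock diluted to a nominal 200 µM in 0.1 M potassium phosphate/0.8% NaCl pH 7.4 (2% DMSO final), n=2. Shaken 2 h at room temperature, then filtered. Filtrate quantified by LC-UV against 200 µM and 10 µM DMSO standards, with MS peak confirmation.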

[19] = Unbound brain-to-plasma concentration ratio in C57BL/6J mouse at 100 mg/kg, po administered as single dose by LC-MS/MS analysis; format: ADME, organism-based; conditions: brain and plasma, read-out: K(p,uu,brain)
[20] = Ratio of AUC/dose in brain to plasma of C57BL/6J mouse at 100 mg/kg, po administered as single dose by LC-MS/MS analysis; format: ADME, organism-based; conditions: brain and plasma, read-out: BPR; method in brief: as §4
[21] = AUC/dose in C57BL/6J mouse plasma at 30 mg/kg, po by LC-MS/MS analysis; format: ADME, organism-based; conditions: in vivo; method in brief: as §1
[22] = Ratio of AUC/dose in brain to plasma of C57BL/6J mouse at 10 mg/kg, po administered as single dose by LC-MS/MS analysis; format: ADME, organism-based; conditions: brain and plasma, read-out: BPR; method in brief: as §4
[23] = Ratio of AUC/dose in brain to plasma of C57BL/6J mouse at 30 mg/kg, po administered as single dose by LC-MS/MS analysis; format: ADME, organism-based; conditions: brain and plasma, read-out: BPR; method in brief: as §4
[24] = AUC/dose in C57BL/6J mouse plasma at 100 mg/kg, po by LC-MS/MS analysis; format: ADME, organism-based; conditions: in vivo; method in brief: as §1
[25] = AUC/dose in C57BL/6J mouse brain at 100 mg/kg, po by LC-MS/MS analysis; format: ADME, organism-based; conditions: in vivo; method in brief: as §1
[26] = Tmax in C57BL/6J mouse brain at 10 mg/kg, po by LC-MS/MS analysis; format: ADME, organism-based; method in brief: as §4
[27] = Tmax in C57BL/6J mouse plasma at 30 mg/kg, po by LC-MS/MS analysis; format: ADME, organism-based; method in brief: as §4
[28] = Ratio of AUC/dose in brain to plasma of C57BL/6J mouse at 3 mg/kg, iv administered as single dose by LC-MS/MS analysis; format: ADME, organism-based; conditions: brain and plasma, read-out: BPR; method in brief: as §2
[29] = Cmax/dose in C57BL/6J mouse plasma at 100 mg/kg, po by LC-MS/MS analysis; format: ADME, organism-based; conditions: in vivo; method in brief: as §1
[30] = Tmax in C57BL/6J mouse plasma at 10 mg/kg, po by LC-MS/MS analysis; format: ADME, organism-based; method in brief: as §4
[31] = Oral bioavailability in C57BL/6J mouse plasma at 30 mg/kg by LC-MS/MS analysis; format: ADME, organism-based; method in brief: as §4
[32] = AUC/dose in C57BL/6J mouse plasma at 3 mg/kg, iv administered as single dose by LC-MS/MS analysis; format: ADME, organism-based; conditions: in vivo; method in brief: as §3
[33] = Cmax/dose in C57BL/6J mouse plasma at 10 mg/kg, po by LC-MS/MS analysis; format: ADME, organism-based; conditions: in vivo; method in brief: as §1

SMILES: COc1ccc2c(c1)Cc1cccc(-c3cc(=O)cc(N4CCOCC4)o3)c1S2
- Cmax/dose [1]: 890 nM·kg/mg
- Cmax/dose [2]: 950 nM·kg/mg
- Kp uu [3]: 0.44
- Vd [4]: 1.6 L/kg
- AUC/dose [5]: 3500 nM·kg·h/mg
- bioavailability [6]: 67%
- Kp uu [7]: 0.45
- Kp uu [8]: 0.37
- Cmax/dose [9]: 880 nM·kg/mg
- Tmax [10]: 30 min
- Tmax [11]: 15 min
- Tmax [12]: 60 min
- AUC/dose [13]: 2400 nM·kg·h/mg
- AUC/dose [14]: 3300 nM·kg·h/mg
- bioavailability [15]: 89%
- AUC/dose [16]: 3200 nM·kg·h/mg
- Cmax/dose [17]: 850 nM·kg/mg
- solubility kinetic [18]: 11 µg/mL (≈ 27 µM)
- Kp uu [19]: 0.49
- Kp [20]: 1.4
- AUC/dose [21]: 3000 nM·kg·h/mg
- Kp [22]: 1.3
- Kp [23]: 1.1
- AUC/dose [24]: 1800 nM·kg·h/mg
- AUC/dose [25]: 2600 nM·kg·h/mg
- Tmax [26]: 60 min
- Tmax [27]: 15 min
- Kp [28]: 1.3
- Cmax/dose [29]: 450 nM·kg/mg
- Tmax [30]: 60 min
- bioavailability [31]: 111%
- AUC/dose [32]: 2700 nM·kg·h/mg
- Cmax/dose [33]: 850 nM·kg/mg
